The values below come from ChEMBL document CHEMBL1134642, “Dicationic bis(9-methylphenazine-1-carboxamides): relationships between biological activity and linker chain structure for a series of potent topoisomerase targeted anticancer drugs” (J Med Chem, 2001).

Some results are limits rather than exact numbers.

Assay [1] in a line: Ratio of IC50 values obtained from Jurkat lines, (JLa /JLc). Format: functional, Homo sapiens. Summed up:
(§1)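 Murine P388 leukemia, Lewis lung carcinoma (LL), and human Jurkat leukemia (JLC) cells, plus amsacrine- and doxorubicin-resistant Jurkat derivatives (JLA, JLD), were grown with drug. Seeding per well was 4.5×10^3 (P388), 10^3 (LL) and 3.75×10^3 (Jurkat). Exposure was 3 days (P388) or 4 days (others). Growth was read by [3H]TdR uptake (P388) or sulforhodamine assay. IC50 is the drug concentration (nM) halving cell number versus controls. Ratios are JLA/JLC and JLD/JLC IC50. Independent assays were run in duplicate.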

Assay [2] is described as follows: Inhibitory concentration required to reduce cell number to 50% of control cultures in JLc(Jurkat human leukemia). The format is functional. The procedure, abridged: as §1
Assay [3] concerns P388. The assay is described as follows: Inhibitory concentration required to reduce cell number to 50% of control cultures in P388 (murine leukemia cell line). The format is functional, cell-based. Conditions: Mus musculus. Summed up: as §1
Assay [4] deals with Lewis lung carcinoma cell line. The assay is described as follows: Inhibitory concentration required to reduce cell number to 50% of control cultures in LL(Lewis lung carcinoma cell line). The format is functional, cell-based. The note with it: Mus musculus. The procedure, abridged: as §1
Assay [5] in a line: Ratio of IC50 values obtained from Jurkat lines, (JLd /JLc). Format: functional, Homo sapiens. The procedure, abridged:
as §1

The subject of assay [6] is HT-29. As to the kind of experiment: Inhibitory concentration required to reduce cell growth to 50% of control cultures in the HT-29 human cell line. The format is functional.
The subject of assay [7] is MCF7. The assay is described as follows: Inhibitory concentration required to reduce cell growth to 50% of control cultures in the MCF-7 human cell line. The format is functional.
The nature of assay [8]: Average GI50 value for the drug over the whole cell line panel. Format: functional.
Assay [9] deals with HCT-116. As to the kind of experiment: Inhibitory concentration required to reduce cell growth to 50% of control cultures in the HTC116 human cell line. Format: functional.
Assay [10] in a line: Inhibitory concentration required to reduce cell growth to 50% of control cultures in the NCI-ADR human cell line. Format: functional. Conditions: NCI/ADR-RES.
Assay [11] relates to SK-OV-3. As to the kind of experiment: Inhibitory concentration required to reduce cell growth to 50% of control cultures in the SKOV3 human cell line. The format is functional.
In assay [12] the test system is CAKI-1. The assay is described as follows: Inhibitory concentration required to reduce cell growth to 50% of control cultures in the CAK1 human cell line. The format is functional.
In assay [13] the test system is Mus musculus. As to the kind of experiment: In vivo activity in HT-29 model for tumor growth delay after i.p. administration of 13.3 mg/kg in nude mice. Conditions: route intraperitoneal.
Assay [14] concerns HT-29. As to the kind of experiment: Inhibitory concentration of the drug resulting in inhibition of cell growth to 50% of controls in HT-29 (human colon). Format: functional, cell-based.
Assay [15] deals with Mus musculus. As to the kind of experiment: In vivo activity in colon 38 model for tumor growth delay after i.p. administration of 8.9 mg/kg in C57/B1 mice. Format: functional. The note with it: route intraperitoneal. Summed up:
(§2)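 Treatment started at about 4 mm diameter, with 5 mice per group. Hydrochloride salts in distilled water were given intraperitoneally at 0.01 mL/g, q4d × 3. Calliper measurements were taken three times weekly; volume = 0.52·a²·b. Growth delay is the time for mean tumour volume to reach 4-fold pretreatment volume.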

The nature of assay [16]: Concentration of the drug to reduce cell number to 50% of controls in AuxB1 cell line. Format: functional, cell-based.
Assay [17] relates to MOLT-4. As to the kind of experiment: Inhibitory concentration of the drug resulting in inhibition of cell growth to 50% of controls in MOLT-4 (human leukemia). Format: functional, cell-based.
Assay [18] in a line: Ratio of IC50 values obtained from CHrC5 and AuxB1 cell lines. Format: functional.
Assay [19] has as its system Mus musculus. As to the kind of experiment: In vivo activity in colon 38 model for tumor growth delay after i.p. administration of 13.3 mg/kg in C57/B1 mice. Format: functional. The note with it: route intraperitoneal. The procedure, abridged:
as §2

Assay [20] concerns U-937. As to the kind of experiment: Inhibitory concentration of the drug resulting in inhibition of cell growth to 50% of controls in U937 (human leukemia). The format is functional, cell-based.
The nature of assay [21]: Ratio of IC50 values obtained from D3F-C10 and D3F cell lines. Format: functional.
For assay [22], the system named is D3F. The assay is described as follows: Concentration of the drug to reduce cell number to 50% of controls in D3F cell line. Format: functional, cell-based.
Assay [23] concerns Mus musculus. The assay is described as follows: In vivo activity in colon 38 model for tumor growth delay after i.p. administration of 20 mg/kg in C57/B1 mice. The format is functional. Conditions: route intraperitoneal. Summed up:
as §2

Assay [24] deals with Mus musculus. The assay is described as follows: In vivo activity in HT-29 model for tumor growth delay after i.p. administration of 20 mg/kg in nude mice. The note with it: route intraperitoneal.
Assay [25] has as its system Mus musculus. As to the kind of experiment: In vivo activity in colon 38 model for tumor growth delay after i.p. administration of 30 mg/kg in C57/B1 mice. The format is functional. The note with it: route intraperitoneal. Summed up:
as §2

With `Cc1cccc2nc3cccc(C(=O)NCCCNCCCNCCCNC(=O)c4cccc5nc6cccc(C)c6nc45)c3nc12`, the Ratio was 0.5 in assay [1] and 1 in [5]. The IC50 stood at 1.3 nM in assay [2], 430 nM in assay [3] and 31 nM in assay [4].

For the molecule `Cc1cccc2nc3cccc(C(=O)NCCN(C)CCCN(C)CCNC(=O)c4cccc5nc6cccc(C)c6nc45)c3nc12`, the Ratio in [1] is listed as 0.4; in assay [5] it was 0.8. Also, the IC50 in assay [2] is 0.08 nM; in [3] it was 1.6 nM; in [4], 0.3 nM. The 50% growth inhibitory concentration (GI50) in assay [6] was below 10 nM; in assay [7] it was below 10 nM; in [8], 0.29 nM; in assay [9] it was below 0.1 nM; in assay [10] it was below 0.1 nM; in [11] it was below 0.1 nM. The GI50 in [12] was below 0.1 nM.

With `Cc1cccc2nc3cccc(C(=O)NCCCNCCCCNCCCNC(=O)c4cccc5nc6cccc(C)c6nc45)c3nc12`, the Ratio in assay [1] came to 0.2; in assay [5], 1.2. Moreover, the 50% inhibitory concentration (IC50) in assay [2] was determined as 8.7 nM; in assay [3], 880 nM; in [4], 112 nM. The concentration for 50% growth inhibition (GI50) in assay [6] stood at 366 nM; in assay [7], 74 nM; in [8] it was 2000 nM; in [9], 335 nM; in assay [10] it was 906 nM; in assay [11], 13600 nM. In assay [12], this molecule yielded a GI50 of 8280 nM.

On to `Cc1cccc2nc3cccc(C(=O)NCCNCCCNCCNC(=O)c4cccc5nc6cccc(C)c6nc45)c3nc12`, for which the results for the Ratio in [1] and in assay [5] were 0.7 and 0.6, respectively. Moreover, the half-inhibitory concentration (IC50) stood at 0.24 nM in [2], 7.4 nM in assay [3] and 1.2 nM in assay [4].

With `Cc1cccc2nc3cccc(C(=O)NCCCN4CCN(CCCNC(=O)c5cccc6nc7cccc(C)c7nc56)CC4)c3nc12`, the Ratio in [1] was determined as 0.8; in assay [5], 0.7. The IC50 in assay [2] worked out at 1.3 nM; in [3], 48 nM; in [4], 0.46 nM.

Consider `Cc1cccc2nc3cccc(C(=O)NCCN(C)C)c3nc12`, for which the Ratio in assay [1] and in [5] was 1.1 throughout. Also, the 50% inhibitory concentration (IC50) in [2] worked out at 207 nM; in assay [3], 18 nM; in [4] it was 39 nM.

For the molecule `Cc1cccc2nc3cccc(C(=O)NCCCCNCCCCNCCCCNC(=O)c4cccc5nc6cccc(C)c6nc45)c3nc12`, the Ratio in assay [1] turned out to be 0.3; in [5], 0.9. The results for the IC50 in [2], in assay [3] and in [4] were 67 nM, 890 nM and 290 nM, respectively.

Take `Cc1cccc2cc3cccc(C(=O)NCCN(C)C)c3nc12`: the Ratio in assay [1] stood at 4.6; in assay [5] it was 4.8. Moreover, the IC50 was found to be 46 nM in [2] and 5.6 nM in assay [4].

With `CCCN(CCNC(=O)c1cccc2nc3cccc(C)c3nc12)CCN(CCC)CCNC(=O)c1cccc2nc3cccc(C)c3nc12`, the Ratio in [1] is listed as 0.5; in assay [5] it was 0.8. The IC50 in [2] turned out to be 46 nM; in assay [3], 250 nM; in [4], 120 nM.

As to `Cc1cccc2nc3cccc(C(=O)NCCNCCNCCNC(=O)c4cccc5nc6cccc(C)c6nc45)c3nc12`, the Growth delay in assay [13] came to 2.4 days; in assay [15] it was 2.8 days; in assay [19], 4 days; in assay [23], 7 days. In addition, the IC50 in assay [14] came out at 0.08 nM; in assay [16], 3.7 nM; in assay [17], 0.0062 nM; in assay [2] it was 0.18 nM; in assay [3], 21 nM; in assay [4] it was 2.8 nM. For the same molecule, the values for the IC50 in [20] and in [22] were 0.047 nM and 4.4 nM, respectively. The Ratio in assay [1] is reported as 0.5; in [18], 47.1; in assay [21], 0.91; in assay [5], 0.9. In addition, the GI50 in assay [6] is below 10 nM; in [7] it was below 10 nM; in assay [8], 13 nM; in assay [9], below 10 nM; in assay [10], 15 nM; in [11], below 10 nM. The molecule also showed a concentration for 50% growth inhibition (GI50) in assay [12] below 10 nM.

`Cc1cccc2nc3cccc(C(=O)NCCCCN4CCN(CCCCNC(=O)c5cccc6nc7cccc(C)c7nc56)CC4)c3nc12`: the Ratio in assay [1] and in assay [5] was 0.5 each time. Moreover, the IC50 was determined as 1.1 nM in assay [2], 96 nM in assay [3] and 0.34 nM in assay [4].

Regarding `Cc1cccc2nc3cccc(C(=O)NCCCNCCNCCCNC(=O)c4cccc5nc6cccc(C)c6nc45)c3nc12`, the figures for the Ratio in [1] and in assay [5] were 0.4 and 1.3, respectively. The IC50 is 1.7 nM in [2], 740 nM in assay [3] and 35 nM in assay [4]. Also, the GI50 in assay [6] is 27 nM; in assay [7] it was 24 nM; in [8], 524 nM; in [9] it was 21 nM; in assay [10] it was 8030 nM; in assay [11], 8890 nM. Moreover, the GI50 in [12] is 1000 nM.

In the case of `Cc1ccc(Cl)c2nc3cccc(C(=O)NCCNCCNCCNC(=O)c4cccc5nc6c(Cl)ccc(C)c6nc45)c3nc12`, the results for the Ratio in [1] and in assay [5] were 0.4 and 0.8, respectively. In addition, the concentration for half-maximal inhibition (IC50) came to 0.6 nM in assay [2], 37 nM in [3] and 10 nM in assay [4].

On to `CCN(CCNC(=O)c1cccc2nc3cccc(C)c3nc12)CCN(CC)CCNC(=O)c1cccc2nc3cccc(C)c3nc12`, for which the Ratio in assay [1] was 0.6; in assay [5], 0.7. For the same molecule, the IC50 came out at 16 nM in [2], 170 nM in [3] and 48 nM in assay [4].

Take `Cc1cccc2nc3cccc(C(=O)NCCN(C)CCN(C)CCNC(=O)c4cccc5nc6cccc(C)c6nc45)c3nc12`: the Ratio in [1] came to 0.4; in assay [5] it was 0.6. In addition, the half-inhibitory concentration (IC50) in assay [2] was 5.3 nM; in [3] it was 33 nM; in assay [4], 20 nM.

Take `Cc1ccc(C)c2nc3c(C(=O)NCCNCCNCCNC(=O)c4cccc5nc6c(C)ccc(C)c6nc45)cccc3nc12`: the Growth delay is 7.8 days in assay [24]; 2.8 days in assay [15]; 2.4 days in [19]; 4.4 days in [23]; 7.5 days in [25]. In addition, the IC50 came out at 0.15 nM in assay [14]; 4.5 nM in [16]; 0.067 nM in assay [17]; 0.6 nM in assay [2]; 8.3 nM in assay [3]; 3.9 nM in assay [4]. Further, the results for the IC50 in [20] and in assay [22] were 0.52 nM and 6.5 nM, respectively. In addition, the Ratio in [1] is listed as 0.5; in [18] it was 30.3; in [21], 0.77; in [5] it was 0.6.

With `Cc1cccc2nc3cccc(C(=O)NCCN4CCN(CCNC(=O)c5cccc6nc7cccc(C)c7nc56)CC4)c3nc12`, the Ratio in assay [1] amounted to 0.6; in assay [5], 0.9. The IC50 in assay [2] is 11 nM; in assay [3], 2240 nM; in [4], 12 nM.

With `O=C1c2cccc3cccc(c23)C(=O)N1CCNCCCNCCN1C(=O)c2cccc3cccc(c23)C1=O` [ELINAFIDE], the IC50 in assay [14] turned out to be 0.15 nM; in [17] it was 0.037 nM; in assay [2], 0.7 nM; in assay [3], 1.5 nM; in assay [4], 11 nM; in assay [20], 0.34 nM. Further, the Ratio in assay [1] is reported as 0.3; in assay [5] it was 0.6.
